These compounds were tested against T1, Type-1 angiotensin II receptor (Oryctolagus cuniculus, UniProt P34976) (assay: Displacement of [125I]-Sar1-Ile8-A II at the rabbit aorta angiotensin II receptor, type 1).
T1 sequence (P34976 whole entry): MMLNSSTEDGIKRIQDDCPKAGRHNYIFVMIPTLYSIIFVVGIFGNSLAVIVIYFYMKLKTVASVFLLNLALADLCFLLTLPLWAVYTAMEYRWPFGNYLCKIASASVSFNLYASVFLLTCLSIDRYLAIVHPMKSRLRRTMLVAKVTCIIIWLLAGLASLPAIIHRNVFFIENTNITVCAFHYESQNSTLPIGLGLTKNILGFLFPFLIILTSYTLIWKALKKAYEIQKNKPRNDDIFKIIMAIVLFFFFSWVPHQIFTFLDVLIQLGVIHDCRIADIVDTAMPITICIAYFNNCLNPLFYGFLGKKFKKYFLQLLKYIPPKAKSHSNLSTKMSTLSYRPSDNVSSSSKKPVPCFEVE
Assay type: tissue-based
Method in brief: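 Rabbit aorta membranes in 50 mM Tris-HCl pH 7.4, 5 mM MgCl2, 0.2 mg/mL bacitracin; 0.2% BSA only in original version. Nonspecific binding with 1 μM unlabeled Sar1Ile8-AII. Filtration, gamma counting. Duplicate tubes, five concentrations; IC50 from nonlinear regression of displacement curves, sometimes averaged over separate assays.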

IC50 [nM]	SMILES
30	CCCCc1nnc(SCc2ccccc2Cl)n1Cc1ccc(NC(=O)c2ccccc2C(=O)O)cc1
130	CCCCc1nnc(SCc2ccccc2[N+](=O)[O-])n1Cc1ccc(-c2ccccc2-c2nnn[nH]2)cc1
57	CCCCc1nnc(C(=O)NCc2ccccc2)n1Cc1ccc(-c2ccccc2-c2nnn[nH]2)cc1
420	CCCCc1nc(Cl)c(CC(=O)OC)n1Cc1ccc(NC(=O)c2ccccc2C(=O)O)cc1
26	CCCCc1nnc(SCc2cccc(Cl)c2)n1Cc1ccc(NC(=O)c2ccccc2C(=O)O)cc1
860	CCCCc1nnc(S)n1Cc1ccc(-c2ccccc2C(=O)O)cc1
1400	CCCCc1nnc(-c2ccncc2)n1Cc1ccc(NC(=O)c2ccccc2C(=O)O)cc1
350	CCCCc1nnc(C(=O)N(C)c2ccccc2)n1Cc1ccc(-c2ccccc2-c2nnn[nH]2)cc1
330	CCCCc1nnc(SCC(=O)OC)n1Cc1ccc(NC(=O)c2ccccc2C(=O)O)cc1
720	CCCCc1nnc(SCC(=O)NC)n1Cc1ccc(NC(=O)c2ccccc2C(=O)O)cc1
55	CCCCc1nn2cc(C)nc2n1Cc1ccc(-c2ccccc2-c2nnn[nH]2)cc1
6.8	CCCCc1nnc(SCc2ccc(Cl)cc2)n1Cc1ccc(NC(=O)c2ccccc2C(=O)O)cc1
96	CCCCc1nc2ccccc2n1Cc1ccc(-c2ccccc2-c2nn[nH]n2)cc1
6.1	CCCCc1nnc(SC(C(=O)OC)c2ccccc2)n1Cc1ccc(NC(=O)c2ccccc2C(=O)O)cc1 (centres undefined)
14	CCCCc1nnc(SCc2ccccc2C(=O)OC)n1Cc1ccc(NC(=O)c2ccccc2C(=O)O)cc1
14	CCCCc1nnc(SCc2ccccc2C)n1Cc1ccc(NC(=O)c2ccccc2C(=O)O)cc1
1.4	CCCCc1nnc(SCc2ccccc2-c2nn[nH]n2)n1Cc1ccc(-c2ccccc2-c2nn[nH]n2)cc1
930	CCCCc1nnc(-c2ccccc2)n1Cc1ccc(NC(=O)c2ccccc2C(=O)O)cc1
1000	CCCCc1nnc(-c2ccco2)n1Cc1ccc(NC(=O)c2ccccc2C(=O)O)cc1
1900	CCSc1nnc(-c2ccccc2)n1Cc1ccc(NC(=O)c2ccccc2C(=O)O)cc1
220	CCCCc1nn2c(-c3ccccc3)cnc2n1Cc1ccc(-c2ccccc2-c2nn[nH]n2)cc1
4800	CCSc1nnc(C(F)(F)F)n1Cc1ccc(NC(=O)c2ccccc2C(=O)O)cc1
15	CCCCc1nnc(SCc2cccc(C(=O)O)c2)n1Cc1ccc(NC(=O)c2ccccc2C(=O)O)cc1
400	CCCCc1nnc(S(C)(=O)=O)n1Cc1ccc(-c2ccccc2-c2nn[nH]n2)cc1
140	CCCCc1nnc(NCc2ccc(Cl)cc2)n1Cc1ccc(-c2ccccc2-c2nn[nH]n2)cc1
300	CCCCc1nnc(SC(CC)C(=O)OC)n1Cc1ccc(NC(=O)c2ccccc2C(=O)O)cc1 (centres undefined)

IC50 [nM]	SMILES
17	CCCCc1nnc(SCc2ccccc2C)n1Cc1ccc(-c2ccccc2-c2nn[nH]n2)cc1
21	CCCCc1nnc(SCc2cccc(OC)c2)n1Cc1ccc(NC(=O)c2ccccc2C(=O)O)cc1
10	CCCCc1nnc([S+]([O-])Cc2ccccc2C(=O)O)n1Cc1ccc(-c2ccccc2-c2nnn[nH]2)cc1 (centres undefined)
49	CCCCc1nnc(SCc2ccc3ccccc3c2)n1Cc1ccc(NC(=O)c2ccccc2C(=O)O)cc1
380	CCCSc1nnc(Cc2ccccc2)n1Cc1ccc(NC(=O)c2ccccc2C(=O)O)cc1
24	CCCCc1nnc(SCc2ccc(C(=O)O)cc2)n1Cc1ccc(-c2ccccc2-c2nnn[nH]2)cc1
120	CCCCc1nnc(SCc2ccc(C(=O)OC)cc2)n1Cc1ccc(-c2ccccc2-c2nn[nH]n2)cc1
1600	CCCSc1nnc(-c2ccccc2)n1Cc1ccc(NC(=O)c2ccccc2C(=O)O)cc1
36	CCCCc1nnc(SCC2CCCCC2)n1Cc1ccc(-c2ccccc2-c2nn[nH]n2)cc1
1000	CCSc1nnc(Cc2ccccc2)n1Cc1ccc(NC(=O)c2ccccc2C(=O)O)cc1
36	CCCCc1nnc(SCc2ccccc2CO)n1Cc1ccc(-c2ccccc2-c2nn[nH]n2)cc1
320	CCCSc1nnc(CCCc2ccccc2)n1Cc1ccc(NC(=O)c2ccccc2C(=O)O)cc1
7.8	CCCCc1nn2c(C)c(C)nc2n1Cc1ccc(-c2ccccc2-c2nn[nH]n2)cc1
20	CCCCc1nnc(SC(C(=O)O)c2ccccc2)n1Cc1ccc(NC(=O)c2ccccc2C(=O)O)cc1 (centres undefined)
94	CCCCCc1nnc(SCc2ccc(Cl)cc2)n1Cc1ccc(-c2ccccc2-c2nn[nH]n2)cc1
28	CCCCc1nnc([S+]([O-])Cc2ccc(OC)cc2)n1Cc1ccc(NC(=O)c2ccccc2-c2nn[nH]n2)cc1 (centres undefined)
94	CCCCc1nnc(SCc2cccc(OC)c2)n1Cc1ccc(-c2ccccc2-c2nn[nH]n2)cc1
370	CCCCc1nnc(OCc2ccccc2)n1Cc1ccc(-c2ccccc2-c2nn[nH]n2)cc1
60	CCCCc1nnc(Sc2ccccc2)n1Cc1ccc(NC(=O)c2ccccc2C(=O)O)cc1
2100	CCCSc1nnc(C(F)(F)F)n1Cc1ccc(NC(=O)c2ccccc2C(=O)O)cc1
780	CCCCc1nnc(NCc2ccc(OC)cc2)n1Cc1ccc(-c2ccccc2-c2nnn[nH]2)cc1
110	CCCCc1nnc(SCc2ccccc2Cl)n1Cc1ccc(-c2ccccc2-c2nnn[nH]2)cc1
32	CCCCc1nnc(SCc2cccc(C)c2)n1Cc1ccc(NC(=O)c2ccccc2C(=O)O)cc1
42	CCCCc1nnc(SCc2ccc(C(F)(F)F)cc2)n1Cc1ccc(NC(=O)c2ccccc2C(=O)O)cc1
230	CCCCc1nc(Cl)c(CO)n1Cc1ccc(-c2ccccc2C(=O)O)cc1
98	CCCc1nnc(SCc2ccc(Cl)cc2)n1Cc1ccc(-c2ccccc2-c2nn[nH]n2)cc1

IC50 [nM]	SMILES
100	CCCCc1nnc(Sc2ccccc2)n1Cc1ccc(-c2ccccc2-c2nn[nH]n2)cc1
60	CCCCc1nnc(SCc2ccccc2C#N)n1Cc1ccc(NC(=O)c2ccccc2C(=O)O)cc1
4.1	CCCCc1nnc(SCc2ccc(OC)cc2)n1Cc1ccc(NC(=O)c2ccccc2-c2nn[nH]n2)cc1
1200	CCCSc1nnc(CSc2ccccc2)n1Cc1ccc(NC(=O)c2ccccc2C(=O)O)cc1
190	CCCCc1nnc(SCC(=O)c2ccccc2)n1Cc1ccc(NC(=O)c2ccccc2C(=O)O)cc1
35	CCCCc1nnc(SCCc2ccccc2)n1Cc1ccc(-c2ccccc2-c2nnn[nH]2)cc1
31	CCCCc1nnc(SCc2ccc(OC)cc2)n1Cc1ccc(-c2ccccc2-c2nnn[nH]2)cc1
5200	CCSc1nnc(COC)n1Cc1ccc(NC(=O)c2ccccc2C(=O)O)cc1
7.4	CCCCc1nnc([S+]([O-])Cc2ccc(OC)cc2)n1Cc1ccc(NC(=O)c2ccccc2C(=O)O)cc1 (centres undefined)
120	CCCc1nnc(SCc2ccccc2)n1Cc1ccc(NC(=O)c2ccccc2C(=O)O)cc1
63	CCCCc1nnc(OCCc2ccccc2)n1Cc1ccc(-c2ccccc2-c2nnn[nH]2)cc1
90	CCCCc1nnc(SCc2ccccc2C(=O)OC)n1Cc1ccc(-c2ccccc2-c2nnn[nH]2)cc1
30	CCCCc1nnc(SCc2cccc(C(=O)OC)c2)n1Cc1ccc(NC(=O)c2ccccc2C(=O)O)cc1
8.9	CCCCc1nnc([S+]([O-])Cc2ccc([N+](=O)[O-])cc2)n1Cc1ccc(-c2ccccc2-c2nnn[nH]2)cc1 (centres undefined)
72	CCCCc1nnc(SCC(C)C)n1Cc1ccc(-c2ccccc2-c2nn[nH]n2)cc1
480	CCCCc1nnc(SCCO)n1Cc1ccc(NC(=O)c2ccccc2C(=O)O)cc1
170	CCCCc1nn2c(-c3ccccc3)c(C)nc2n1Cc1ccc(-c2ccccc2-c2nnn[nH]2)cc1
1700	CCCCc1nnc(-c2cccnc2)n1Cc1ccc(NC(=O)c2ccccc2C(=O)O)cc1
310	CCCCc1nnc(SC)n1Cc1ccc(-c2ccccc2-c2nnn[nH]2)cc1
55	CCCCc1nn2cc(CC)nc2n1Cc1ccc(-c2ccccc2-c2nn[nH]n2)cc1
13	CCCCc1nn2c(C)c(-c3ccccc3)nc2n1Cc1ccc(-c2ccccc2-c2nnn[nH]2)cc1
50	CCCCc1nnc([S+]([O-])Cc2ccc(OC)cc2)n1Cc1ccc(-c2ccccc2-c2nnn[nH]2)cc1 (centres undefined)
70	CCCCc1nnc(SCCc2ccccc2)n1Cc1ccc(NC(=O)c2ccccc2C(=O)O)cc1
7.6	CCCCc1nnc(SCc2ccc(C)cc2)n1Cc1ccc(NC(=O)c2ccccc2C(=O)O)cc1

Each compound was assayed on Rattus norvegicus (assay: Time from onset of action until significant (i.e., >= 30%) inhibition of pressor response no longer observed (1 mg/kg intravenous route).).
Assay type: functional
Method in brief: (§1)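 Same conscious-rat AII challenge protocol: AII 0.1 μg/kg iv boluses repeated after iv or po dosing, ΔMAP recorded. Duration is the time from onset until inhibition falls below 30% and stays below 30% for two further AII challenges. Averaged over at least two rats.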

SMILES	Duration [h]
CCCCc1nnc(SCc2ccccc2-c2nn[nH]n2)n1Cc1ccc(-c2ccccc2-c2nn[nH]n2)cc1	0.6
CCCCc1nnc(SCc2ccc(OC)cc2)n1Cc1ccc(NC(=O)c2ccccc2-c2nn[nH]n2)cc1	0.2

These compounds were tested on Rattus norvegicus (assay: Time from onset of action until significant (i.e., >= 30%) inhibition of pressor response no longer observed (3 mg/kg intravenous route)).
Assay type: functional
Method in brief: as §1

SMILES	Duration [h]
CCCCc1nnc(SCc2ccccc2C)n1Cc1ccc(NC(=O)c2ccccc2C(=O)O)cc1	0.5
CCCCc1nnc(SCc2ccc(C)cc2)n1Cc1ccc(NC(=O)c2ccccc2C(=O)O)cc1	0.1

What follows are compounds tested on Rattus norvegicus (assay: Peak inhibition of A II pressor response in conscious normotensive rats after intravenous administration of 3 mg/kg of drug (2 animals treated)).
Assay type: functional
Method in brief: (§2)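 Male Sprague-Dawley rats (300–400 g) catheterized under methohexital, recovered overnight, conscious. Compound given iv (saline or NaHCO3/saline/water vehicle) or po, with food withheld for oral dosing. AII 0.1 μg/kg iv bolus given at -45, -30 and -15 min, then at 5–60 min and every 30 min afterwards. Peak percent inhibition of the AII ΔMAP response, averaged over at least two rats.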

SMILES	inhibition in vivo at 3 mg/kg [%]
CCCCc1nnc(SCc2ccccc2C)n1Cc1ccc(NC(=O)c2ccccc2C(=O)O)cc1	56
CCCCc1nnc(SCc2ccc(C)cc2)n1Cc1ccc(NC(=O)c2ccccc2C(=O)O)cc1	50

These compounds were tested on Rattus norvegicus (assay: Peak inhibition of A II pressor response in conscious normotensive rats after intravenous administration of 1 mg/kg of drug (2 animals treated)).
Assay type: functional
Method in brief: as §2

SMILES	inhibition in vivo at 1 mg/kg [%]
CCCCc1nnc(SCc2ccccc2-c2nn[nH]n2)n1Cc1ccc(-c2ccccc2-c2nn[nH]n2)cc1	62
CCCCc1nnc(SCc2ccc(OC)cc2)n1Cc1ccc(NC(=O)c2ccccc2-c2nn[nH]n2)cc1	70
